Data taken from ChEMBL document CHEMBL3046448, “Design and syntheses of novel phthalazin-1(2H)-one derivatives as acetohydroxyacid synthase inhibitors” (J Agric Food Chem, 2006).

Tests used:
Chenopodium album [1] = assay: Herbicidal activity against Chenopodium album assessed as growth inhibition at 150 g ai/ha applied as post-emergence treatment under green house conditions measured 15 days post compound treatment; format: functional; conditions: 360 h, read-out: GI
Procedure, shortened: (§1)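 Post-emergence spray on pot-grown dicot weeds at the two-leaf stage in a greenhouse. Clay soil: pH 6.5, 1.6% organic matter, 37.3% clay, CEC 12.1 cmol/kg. Formulation: 100 g/L DMF/TW-80 emulsified concentrate, water-diluted to 150 g ai/ha. Untreated and DMF solvent controls. Visual inhibition rating at 15 days: ++ >80%, + 50-80%, − <50%.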

Amaranthus retroflexus [2] = assay: Herbicidal activity against Amaranthus retroflexus assessed as growth inhibition at 150 g ai/ha applied as post-emergence treatment under green house conditions measured 15 days post compound treatment; format: functional; conditions: 360 h, read-out: GI; procedure, shortened: as §1
Brassica juncea [3] = assay: Herbicidal activity against Brassica juncea assessed as growth inhibition at 150 g ai/ha applied as post-emergence treatment under green house conditions measured 15 days post compound treatment; format: functional; conditions: 360 h, read-out: GI; procedure, shortened: as §1
Setaria viridis [4] = assay: Herbicidal activity against Setaria viridis (green foxtail) assessed as growth inhibition at 150 g ai/ha applied as post-emergence treatment under green house conditions measured 15 days post compound treatment; format: functional; conditions: 360 h, read-out: GI
Procedure, shortened: (§2)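 Monocot weeds grown in pots in a greenhouse and sprayed post-emergence at the one-leaf stage. Clay soil: pH 6.5, 1.6% organic matter, 37.3% clay, CEC 12.1 cmol/kg. Formulation: 100 g/L emulsified concentrate (DMF, TW-80) diluted with water to 150 g ai/ha. Untreated and DMF controls included. Growth inhibition scored visually after 15 days: ++ >80%, + 50-80%, − <50%.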

Digitaria sanguinalis [5] = assay: Herbicidal activity against Digitaria sanguinalis (hairy crabgrass) assessed as growth inhibition at 150 g ai/ha applied as post-emergence treatment under green house conditions measured 15 days post compound treatment; format: functional; conditions: 360 h, read-out: GI; procedure, shortened: as §2
Amaranthus retroflexus [6] = assay: Herbicidal activity against Amaranthus retroflexus assessed as growth inhibition at 150 g ai/ha applied as pre-emergence treatment 24 hr after weeds seeds sowing under green house conditions measured 15 days post compound treatment; format: functional; conditions: read-out: GI
Procedure, shortened: (§3)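 Pre-emergence spray applied 24 h after sowing weeds in pots in a greenhouse. Clay soil: pH 6.5, 1.6% organic matter, 37.3% clay, CEC 12.1 cmol/kg. Formulation: 100 g/L emulsified concentrate (DMF solvent, TW-80 emulsifier) diluted with water to 150 g ai/ha. Untreated and DMF-treated controls. Growth inhibition judged visually at 15 days: ++ >80%, + 50-80%, − <50%.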

Brassica juncea [7] = assay: Herbicidal activity against Brassica juncea assessed as growth inhibition at 150 g ai/ha applied as pre-emergence treatment 24 hr after weeds seeds sowing under green house conditions measured 15 days post compound treatment; format: functional; conditions: read-out: GI; procedure, shortened: as §3
Setaria viridis [8] = assay: Herbicidal activity against Setaria viridis (green foxtail) assessed as growth inhibition at 150 g ai/ha applied as pre-emergence treatment 24 hr after weeds seeds sowing under green house conditions measured 15 days post compound treatment; format: functional; conditions: read-out: GI; procedure, shortened: as §3
Digitaria sanguinalis [9] = assay: Herbicidal activity against Digitaria sanguinalis (hairy crabgrass) assessed as growth inhibition at 150 g ai/ha applied as pre-emergence treatment 24 hr after weeds seeds sowing under green house conditions measured 15 days post compound treatment; format: functional; conditions: read-out: GI; procedure, shortened: as §3
Echinochloa crus-galli [10] = assay: Herbicidal activity against Echinochloa crus-galli (barnyard grass) assessed as growth inhibition at 150 g ai/ha applied as post-emergence treatment under green house conditions measured 15 days post compound treatment; format: functional; conditions: 360 h, read-out: GI; procedure, shortened: as §2
Chenopodium album [11] = assay: Herbicidal activity against Chenopodium album assessed as growth inhibition at 150 g ai/ha applied as pre-emergence treatment 24 hr after weeds seeds sowing under green house conditions measured 15 days post compound treatment; format: functional; conditions: read-out: GI; procedure, shortened: as §3
Echinochloa crus-galli [12] = assay: Herbicidal activity against Echinochloa crus-galli (barnyard grass) assessed as growth inhibition at 150 g ai/ha applied as pre-emergence treatment 24 hr after weeds seeds sowing under green house conditions measured 15 days post compound treatment; format: functional; conditions: read-out: GI; procedure, shortened: as §3
[13] = biological target: T1, Acetolactate synthase, chloroplastic (Arabidopsis thaliana, UniProt P17597); assay: Inhibition of wild type Arabidopsis thaliana acetohydroxyacid synthase
T1 sequence (P17597 whole entry): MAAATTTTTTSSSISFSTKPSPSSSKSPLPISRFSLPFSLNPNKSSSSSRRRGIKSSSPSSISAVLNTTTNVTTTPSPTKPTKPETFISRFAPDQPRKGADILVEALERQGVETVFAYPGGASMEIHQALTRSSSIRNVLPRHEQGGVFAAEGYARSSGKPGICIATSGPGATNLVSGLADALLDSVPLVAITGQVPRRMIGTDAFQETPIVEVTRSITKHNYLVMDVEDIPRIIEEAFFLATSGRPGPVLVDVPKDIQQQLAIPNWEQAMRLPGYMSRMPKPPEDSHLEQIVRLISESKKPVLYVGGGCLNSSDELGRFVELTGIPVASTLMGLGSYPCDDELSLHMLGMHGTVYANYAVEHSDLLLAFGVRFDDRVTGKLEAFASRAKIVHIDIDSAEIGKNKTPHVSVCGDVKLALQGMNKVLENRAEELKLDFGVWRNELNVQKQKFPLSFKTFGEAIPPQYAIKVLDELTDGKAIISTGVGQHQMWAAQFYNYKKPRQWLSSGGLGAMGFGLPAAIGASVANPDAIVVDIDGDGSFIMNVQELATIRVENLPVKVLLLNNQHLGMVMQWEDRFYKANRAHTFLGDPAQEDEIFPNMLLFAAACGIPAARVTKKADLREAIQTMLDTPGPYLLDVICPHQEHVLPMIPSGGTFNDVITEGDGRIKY

Row | SMILES | inhibition of growth at 150 g/ha (Chenopodium album [1]) | inhibition of growth at 150 g/ha (Amaranthus retroflexus [2]) | inhibition of growth at 150 g/ha (Brassica juncea [3]) | inhibition of growth at 150 g/ha (Setaria viridis [4]) | inhibition of growth at 150 g/ha (Digitaria sanguinalis [5]) | inhibition of growth at 150 g/ha (Amaranthus retroflexus [6]) | inhibition of growth at 150 g/ha (Brassica juncea [7]) | inhibition of growth at 150 g/ha (Setaria viridis [8]) | inhibition of growth at 150 g/ha (Digitaria sanguinalis [9]) | inhibition of growth at 150 g/ha (Echinochloa crus-galli [10]) | inhibition of growth at 150 g/ha (Chenopodium album [11]) | inhibition of growth at 150 g/ha (Echinochloa crus-galli [12]) | Ki [13]
1 | CCn1nc(C)c2cccc(Oc3nc(OC)cc(OC)n3)c2c1=O | 50% | > 80% | < 50% | > 80% | > 80% | < 50% | < 50% | < 50% | < 50% | > 80% | < 50% | < 50% | 1680 µM
2 | COc1cc(OC)nc(Oc2cccc3c(C)nn(Cc4ccccc4)c(=O)c23)n1 | < 50% | < 50% | < 50% | < 50% | < 50% | < 50% | < 50% | < 50% | < 50% | < 50% | < 50% | < 50% | 822 µM
3 | COc1cc(OC)nc(Oc2cccc3c(C)nn(Cc4ccc(Br)cc4F)c(=O)c23)n1 | < 50% | < 50% | < 50% | < 50% | < 50% | < 50% | < 50% | < 50% | < 50% | < 50% | < 50% | < 50% | 420 µM
4 | COc1cc(OC)nc(Oc2cccc3c(C)nn(Cc4c(F)cccc4F)c(=O)c23)n1 | < 50% | < 50% | < 50% | < 50% | < 50% | < 50% | < 50% | < 50% | < 50% | < 50% | < 50% | < 50% | 634 µM
5 | COc1cc(OC)nc(Oc2cccc3c(C)nn(Cc4ccc(F)cc4F)c(=O)c23)n1 | < 50% | > 80% | 50% | 50% | < 50% | < 50% | < 50% | < 50% | < 50% | 50% | < 50% | < 50% | 1040 µM
